Experimental data as given in ChEMBL document CHEMBL1150162, “Antimicrobial activities of naphthazarins from Arnebia euchroma” (2002).
Converted amounts (≈) assume the structure as drawn. The source made the active and inactive calls. No cut-off for these calls is given here.

What was measured:
Enterococcus faecalis [1] = assay: Antibacterial activity against Enterococcus faecalis after 24 hrs by broth microdilution method; type: functional
Outline: (§1)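 2-fold serial dilutions of test agent in LB broth, DMSO under 5% final. Inoculum about 5 × 10^5 CFU/mL, confirmed by LB agar plating. Incubated 24 h at 35 °C in ambient air. MIC is the lowest concentration with no visible growth. Three repeats; oxacillin, vancomycin and chloramphenicol as positive controls.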

Enterococcus faecalis [2] = assay: Antibacterial activity against Enterococcus faecalis after 48 hrs by broth microdilution method; type: functional
Enterococcus faecium [3] = assay: Antibacterial activity against vancomycin-resistant Enterococcus faecium F935 expressing VanA after 24 hrs by broth microdilution method; type: functional; settings: F935, 24 h; outline: as §1
Enterococcus faecium [4] = assay: Antibacterial activity against vancomycin-resistant Enterococcus faecium F935 expressing VanA after 48 hrs by broth microdilution method; type: functional; settings: F935, 48 h
Enterococcus faecalis [5] = assay: Antibacterial activity against vancomycin-resistant Enterococcus faecalis CKU-17 expressing VanB after 24 hrs by broth microdilution method; type: functional; settings: CKU-17, 24 h; outline: as §1
Enterococcus faecalis [6] = assay: Antibacterial activity against vancomycin-resistant Enterococcus faecalis CKU-17 expressing VanB after 48 hrs by broth microdilution method; type: functional; settings: CKU-17, 48 h
Escherichia coli = assay: Antibacterial activity against Escherichia coli up to 100 ug/mL after 24 hrs by broth microdilution method; type: functional, organism-based
Outline: (§2)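 Broth microdilution with 2-fold serial dilutions in LB broth, compounds from DMSO stocks (DMSO below 5% final), inoculum about 5 × 10^5 CFU/mL. Incubated 24 h at 35 °C in ambient air. MIC is the lowest concentration with no visible growth. Experiments repeated three times.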

Pseudomonas aeruginosa = assay: Antibacterial activity against Pseudomonas aeruginosa up to 100 ug/mL after 24 hrs by broth microdilution method; type: functional, organism-based; outline: as §2
Staphylococcus aureus [7] = assay: Ratio of MBC to MIC for Staphylococcus aureus; type: functional
Enterococcus faecalis [8] = assay: Ratio of MBC to MIC for Enterococcus faecalis; type: functional
Enterococcus faecium [9] = assay: Ratio of MBC to MIC for vancomycin-resistant Enterococcus faecium F935 expressing VanA; type: functional
HepG2 = assay: Cytotoxicity against human HepG2 cells after 48 hrs by MTT assay; type: functional; settings: HepG2, 48 h, read-out: CD50 (the source's name)
Outline: (§3)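 Cells seeded at 5 × 10^3 per well, grown 24 h, then given 2-fold dilutions of sample for 48 h. Medium replaced with serum-free medium, MTT added (5 mg/mL stock) for 2 h at 37 °C, formazan dissolved in DMSO, OD read at 550 nm. CD50 is the concentration giving 50% reduction in net cell increase. Quadruplicate, repeated at least twice.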

HeLa = assay: Cytotoxicity against human HeLa cells after 48 hrs by MTT assay; type: functional; settings: read-out: CD50 (the source's name); outline: as §3
OVCAR-3 = assay: Cytotoxicity against human OVCAR-3 cells after 48 hrs by MTT assay; type: functional; settings: OVCAR-3, 48 h, read-out: CD50 (the source's name); outline: as §3
Staphylococcus aureus [10] = assay: Antibacterial activity against Staphylococcus aureus after 24 hrs by broth microdilution method; type: functional
Outline: as §1, with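 “in […]” for “in LB”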

Staphylococcus aureus [11] = assay: Antibacterial activity against Staphylococcus aureus after 48 hrs by broth microdilution method; type: functional
Staphylococcus aureus [12] = assay: Antibacterial activity against methicillin-resistant Staphylococcus aureus 8-8S after 24 hrs by broth microdilution method; type: functional
Outline: as §1, with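 “in […]” for “in LB”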

Staphylococcus aureus [13] = assay: Antibacterial activity against methicillin-resistant Staphylococcus aureus 8-8S after 48 hrs by broth microdilution method; type: functional
Staphylococcus aureus [14] = assay: Antibacterial activity against methicillin-resistant Staphylococcus aureus 8-8S assessed as reduction of bacterial count at MIC within 2 hrs by time kill assay; type: functional, organism-based
Outline: (§4)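 Time-kill in Mueller-Hinton broth with multiples of the broth microdilution MIC. Starting inoculum about 5 × 10^5 CFU/mL, incubated at 35 °C. Samples taken at 0, 2, 4, 6 and 24 h, dilution-plated on LB agar, and counted after 24 h. Detection limit 100 CFU/mL; bactericidal means 3 log or greater reduction.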

Staphylococcus aureus [15] = assay: Antibacterial activity against methicillin-resistant Staphylococcus aureus 8-8S assessed as reduction of bacterial count at 0.5 MIC within 2 hrs by time kill assay; type: functional; set-up: scale not given: the % may be the effect or the level left; outline: as §4
Enterococcus faecalis [16] = assay: Antibacterial activity against vancomycin-resistant Enterococcus faecalis CKU-17 expressing VanB assessed as reduction of bacterial count by time kill assay; type: functional, organism-based
Outline: (§5)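 Time-kill in LB broth with multiples of the broth microdilution MIC (1/2 to 8× MIC). Starting inoculum about 5 × 10^5 CFU/mL, incubated at 35 °C. Samples taken at 0, 2, 4, 6 and 24 h, dilution-plated on LB agar, and counted after 24 h. Detection limit 100 CFU/mL.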

Enterococcus faecium [17] = assay: Antibacterial activity against vancomycin-resistant Enterococcus faecium F935 expressing VanA assessed as reduction of bacterial count by time kill assay; type: functional, organism-based; outline: as §5
Enterococcus faecalis [18] = assay: Antibacterial activity against vancomycin-resistant Enterococcus faecalis CKU-17 expressing VanB assessed as reduction of bacterial count at >=2 times MIC within 4 hrs by time kill assay; type: functional, organism-based; outline: as §5
Enterococcus faecium [19] = assay: Antibacterial activity against vancomycin-resistant Enterococcus faecium F935 expressing VanA assessed as reduction of bacterial count at >=2 times MIC concentration within 4 hrs by time kill assay; type: functional, organism-based; outline: as §5
Enterococcus faecalis [20] = assay: Antibacterial activity against vancomycin-resistant Enterococcus faecalis CKU-17 expressing VanB assessed as reduction of bacterial count at MIC up to 6 hrs by time kill assay; type: functional, organism-based; outline: as §5
Enterococcus faecium [21] = assay: Antibacterial activity against vancomycin-resistant Enterococcus faecium F935 expressing VanA assessed as reduction of bacterial count at MIC up to 6 hrs by time kill assay; type: functional, organism-based; outline: as §5
Staphylococcus aureus [22] = assay: Ratio of MBC to MIC for methicillin-resistant Staphylococcus aureus 8-8S; type: functional
Enterococcus faecalis [23] = assay: Ratio of MBC to MIC for vancomycin-resistant Enterococcus faecalis CKU-17 expressing VanB; type: functional

Row | SMILES | MIC (Enterococcus faecalis [1]) | MBC (Enterococcus faecalis [2]) | MIC (Enterococcus faecium [3]) | MBC (Enterococcus faecium [4]) | MIC (Enterococcus faecalis [5]) | MBC (Enterococcus faecalis [6]) | Activity (Escherichia coli) | Activity (Pseudomonas aeruginosa) | Ratio (Staphylococcus aureus [7]) | Ratio (Enterococcus faecalis [8]) | Ratio (Enterococcus faecium [9]) | CC50 (HepG2) | CC50 (HeLa) | CC50 (OVCAR-3) | MIC (Staphylococcus aureus [10]) | MBC (Staphylococcus aureus [11]) | MIC (Staphylococcus aureus [12]) | MBC (Staphylococcus aureus [13]) | further results
1 | CC[C@H](C)C(=O)O[C@@H](CC=C(C)C)C1=CC(=O)c2c(O)ccc(O)c2C1=O | 1.56 µg/mL (≈ 4.19 µM) | 3.13 µg/mL (≈ 8.4 µM) | 1.56 µg/mL (≈ 4.19 µM) | 3.13 µg/mL (≈ 8.4 µM) | 1.56 µg/mL (≈ 4.19 µM) | 3.13 µg/mL (≈ 8.4 µM) | inactive | inactive | <=2 | <=2 | <=2 | 0.6 µg/mL (≈ 1.61 µM) | 0.8 µg/mL (≈ 2.15 µM) | 0.6 µg/mL (≈ 1.61 µM) | 0.78 µg/mL (≈ 2.09 µM) | 0.78 µg/mL (≈ 2.09 µM) | 1.56 µg/mL (≈ 4.19 µM) | 1.56 µg/mL (≈ 4.19 µM) | –
2 | CC(C)=CC[C@H](OC(=O)C=C(C)C)C1=CC(=O)c2c(O)ccc(O)c2C1=O | 3.13 µg/mL (≈ 8.45 µM) | 3.13 µg/mL (≈ 8.45 µM) | 3.13 µg/mL (≈ 8.45 µM) | 3.13 µg/mL (≈ 8.45 µM) | 3.13 µg/mL (≈ 8.45 µM) | 3.13 µg/mL (≈ 8.45 µM) | inactive | inactive | <=2 | <=2 | <=2 | 2.6 µg/mL (≈ 7.02 µM) | 1.8 µg/mL (≈ 4.86 µM) | 1.6 µg/mL (≈ 4.32 µM) | 1.56 µg/mL (≈ 4.21 µM) | 1.56 µg/mL (≈ 4.21 µM) | 1.56 µg/mL (≈ 4.21 µM) | 3.13 µg/mL (≈ 8.45 µM) | –
3 | CC(=O)O[C@@H](CC=C(C)C)C1=CC(=O)c2c(O)ccc(O)c2C1=O [ACETYLALKANNIN] | 3.13 µg/mL (≈ 9.48 µM) | 3.13 µg/mL (≈ 9.48 µM) | 6.25 µg/mL (≈ 18.9 µM) | 6.25 µg/mL (≈ 18.9 µM) | 6.25 µg/mL (≈ 18.9 µM) | 6.25 µg/mL (≈ 18.9 µM) | inactive | inactive | <=2 | <=2 | <=2 | 2 µg/mL (≈ 6.05 µM) | 1.5 µg/mL (≈ 4.54 µM) | 1.5 µg/mL (≈ 4.54 µM) | 1.56 µg/mL (≈ 4.72 µM) | 1.56 µg/mL (≈ 4.72 µM) | 1.56 µg/mL (≈ 4.72 µM) | 1.56 µg/mL (≈ 4.72 µM) | Activity (Staphylococcus aureus [14]): Active; Activity (Staphylococcus aureus [15]): >=99.9%; Activity (Enterococcus faecalis [16]): Dose-dependent effect; Activity (Enterococcus faecium [17]): Dose-dependent effect
4 | CC(C)=CC[C@H](O)C1=CC(=O)c2c(O)ccc(O)c2C1=O [ALKANNIN] | 50 µg/mL (≈ 173 µM) | 50 µg/mL (≈ 173 µM) | 50 µg/mL (≈ 173 µM) | 50 µg/mL (≈ 173 µM) | 25 µg/mL (≈ 86.7 µM) | 50 µg/mL (≈ 173 µM) | inactive | inactive | <=2 | <=2 | <=2 | 1 µg/mL (≈ 3.47 µM) | 0.8 µg/mL (≈ 2.77 µM) | 0.8 µg/mL (≈ 2.77 µM) | 6.25 µg/mL (≈ 21.7 µM) | 12.5 µg/mL (≈ 43.4 µM) | 6.25 µg/mL (≈ 21.7 µM) | 12.5 µg/mL (≈ 43.4 µM) | –
5 | CC(C)=CC[C@H](OC(=O)C(C)C)C1=CC(=O)c2c(O)ccc(O)c2C1=O [ISOBUTYLALKANNIN] | 3.13 µg/mL (≈ 8.73 µM) | 3.13 µg/mL (≈ 8.73 µM) | 3.13 µg/mL (≈ 8.73 µM) | 3.13 µg/mL (≈ 8.73 µM) | 3.13 µg/mL (≈ 8.73 µM) | 6.25 µg/mL (≈ 17.4 µM) | inactive | inactive | <=2 | <=2 | <=2 | 4 µg/mL (≈ 11.2 µM) | 5.4 µg/mL (≈ 15.1 µM) | 2 µg/mL (≈ 5.58 µM) | 1.56 µg/mL (≈ 4.35 µM) | 1.56 µg/mL (≈ 4.35 µM) | 1.56 µg/mL (≈ 4.35 µM) | 3.13 µg/mL (≈ 8.73 µM) | –
6 | CC(C)=CC[C@H](OC(=O)CC(C)C)C1=CC(=O)c2c(O)ccc(O)c2C1=O [ISOVALERYL ALKANNIN] | 3.13 µg/mL (≈ 8.4 µM) | 3.13 µg/mL (≈ 8.4 µM) | 3.13 µg/mL (≈ 8.4 µM) | 3.13 µg/mL (≈ 8.4 µM) | 3.13 µg/mL (≈ 8.4 µM) | 3.13 µg/mL (≈ 8.4 µM) | inactive | inactive | <=2 | <=2 | <=2 | 2.2 µg/mL (≈ 5.91 µM) | 1.7 µg/mL (≈ 4.56 µM) | 0.9 µg/mL (≈ 2.42 µM) | 1.56 µg/mL (≈ 4.19 µM) | 1.56 µg/mL (≈ 4.19 µM) | 3.13 µg/mL (≈ 8.4 µM) | 3.13 µg/mL (≈ 8.4 µM) | Activity (Enterococcus faecalis [18]): Active; Activity (Enterococcus faecium [19]): Active; Activity (Enterococcus faecalis [20]): Active; Activity (Enterococcus faecium [21]): Active
7 | CC1=CC(=O)c2c(O)cccc2C1=O [PLUMBAGIN] | 25 µg/mL (≈ 133 µM) | 100 µg/mL (≈ 531 µM) | 12.5 µg/mL (≈ 66.4 µM) | 50 µg/mL (≈ 266 µM) | 12.5 µg/mL (≈ 66.4 µM) | 50 µg/mL (≈ 266 µM) | – | – | >=4 | >=4 | >=4 | – | – | – | 3.13 µg/mL (≈ 16.6 µM) | 25 µg/mL (≈ 133 µM) | 3.13 µg/mL (≈ 16.6 µM) | 25 µg/mL (≈ 133 µM) | Ratio (Staphylococcus aureus [22]): >=4; Ratio (Enterococcus faecalis [23]): >=4
